OX1R antag-1 = antagonists of human orexin 1 receptor; O43613; 330,000 compounds, 0.43% hits; CHO/OX1R cells, Fluo-8 calcium fluorescence, orexin A; AID 434989; inhibition, % at 5 µM;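 active = inhibition above its plate's threshold, mean inhibition of all tested compounds on the plate plus 3 SD, cut at about 37% in these data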
Target sequence (O43613 whole entry, looked up): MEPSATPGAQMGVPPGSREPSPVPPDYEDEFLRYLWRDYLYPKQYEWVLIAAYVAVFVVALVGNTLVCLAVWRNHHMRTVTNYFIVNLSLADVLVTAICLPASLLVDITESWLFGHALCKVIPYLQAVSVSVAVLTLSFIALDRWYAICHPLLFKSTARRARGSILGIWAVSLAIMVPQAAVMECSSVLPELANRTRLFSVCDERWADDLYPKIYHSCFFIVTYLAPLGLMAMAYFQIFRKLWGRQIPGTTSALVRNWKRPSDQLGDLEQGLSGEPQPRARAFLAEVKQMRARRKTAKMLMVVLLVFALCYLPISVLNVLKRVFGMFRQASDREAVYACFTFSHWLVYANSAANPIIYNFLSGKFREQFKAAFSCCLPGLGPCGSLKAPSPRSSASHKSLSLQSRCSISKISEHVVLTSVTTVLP
GPR7 antagonist = blocks human GPR7 receptor signaling | inhibition, % at 4.4 µM | P48145 | 290,000 compounds, 1.1% hits | GPR7-expressing cells, fluorescence antagonist assay; in the data active = inhibition above about 16%, passing the limit was not always enough;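 also: cells stimulated with the agonist NPW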
OX1R antag-2 = OX1R (human) antagonism | O43613 | OX1R-expressing cells, FRET antagonist read-out | inhibition, % at 6.6 µM | 330,000 compounds, 1.8% hits | AID 485270; in the data active = inhibition mostly above about 38%, no sharp cut-off; inactive = mostly below about 40%
TAAR1 antag = antagonists of human TAAR1. CHO RD-HGA16 TAAR1, Fluo-8 calcium fluorescence, antagonist. inhibition, % at 3 µM. 360,000 compounds, 1.5% hits. AID 624466;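 active = inhibition above a per-plate cutoff, the mean inhibition of test compounds on that plate plus 3 SD, cut at about 49% in these data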
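Test system: hTAAR1-expressing CHO RD-HGA16 cells, Gα16-coupled; Probe or stimulus: EC80 β-phenethylamine stimulus; Compound dosing: single nominal final test compound concentration of 3 µM; Timing: 140 s kinetic read after compound, 140 s after agonist; Signal: Fluo-8 calcium-sensitive fluorescence; Measure: % inhibition of agonist calcium response; Controls: DMSO and EC80 PEA controls.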
CHO parental Ca = counter-screen: ATP calcium response change in parental CHO cells; inhibition, % at 5.6 µM; 330,000 compounds, 0.63% hits; AID 463079; parental CHO-K1, ATP-induced calcium, Fluo-8 fluorescence;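 active = inhibition above that plate's mean sample inhibition plus 3 SD, cut at about 26% in these data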
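Material – parental CHO cells · Reagent – ATP stimulus · Compound – single nominal dose of 5.6 µM per compound · Detection – Fluo-8 fluorescence · Read-out basis – percent inhibition of calcium signal · Controls – ATP-challenged DMSO wells low, unchallenged DMSO wells high · Repeats – no replicates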
TAAR1 ag = agonists of human TAAR1. activation, % at 3 µM. CHO RD-HGA16 TAAR1, Fluo-8 calcium fluorescence; vehicle wells 0%, saturating PEA agonist 100%. Q96RJ0. 360,000 compounds, 0.99% hits;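 active = activation above the mean activation of all test compounds in the run plus 3 SD, cut at about 38% in these data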
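System: CHO RD-HGA16 cells carrying human TAAR1 plus Gα16; Incubation: 17-24 h seeding, 75 min 37 °C dye, 30 min RT; Measured by: Fluo-8 fluorescence, 5 s baseline then 140 s kinetic read; Control set: DMSO and PEA EC100; Replication: single well for each compound.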
OX1R HTRF confirm = OX1R (human) antagonism, HTRF confirmed | shares compounds with OX1R antag-2 | OX1R-expressing cells, HTRF antagonist assay | inhibition, % at 6.6 µM | 1,800 compounds, 49% hits | AID 492964; in the data active = inhibition above about 55%;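 also: CHO cells expressing OX1R stimulated with orexin A at about EC80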
CHO-K1 HTRF = counter-screen for OX1R antagonists: effect in parental CHO-K1 cells; shares compounds with OX1R antag-2; inhibition, % at 6.6 µM; HTRF counterscreen; 1,800 compounds, 48% hits; in the data active = inhibition above about 17%
Hits are given with their value; 0 = inactive; - = no result given; ! = a repeat was not active. This is a sample that favours compounds with a hit; in the whole collection about 4.6% have one here.

SMILES	OX1R antag-1	GPR7 antagonist	OX1R antag-2	TAAR1 antag	CHO parental Ca	TAAR1 ag	OX1R HTRF confirm	CHO-K1 HTRF
Cc1ccc(S(=O)(=O)N2CCCc3nc(C)c(C)cc32)cc1	-	-	-	0	-	0	-	-
COC(=O)C1=C(C)N(Cc2ccccc2C(F)(F)F)C(=NCc2ccc(OC)cc2)NC1CCc1ccccc1 (configuration not stated)	-	-	-	0	-	0	-	-
COc1ccc(-c2nnc3ccc(SCC(=O)N4CCCC4)nn23)cc1	0	0	0	0	0	0	-	-
COc1cccc(CNC(=O)[C@H]2CCCN2C(=O)[C@H]2CCCN2C(=O)OC(C)(C)C)c1	-	-	-	0	-	0	-	-
CC(C)(C)c1ccc(C(=O)Nc2cccnc2)cc1	0	0	0	0	0	0	-	-
O=C(Cn1nc(-c2ccc(Cl)cc2)ccc1=O)NCc1ccc2c(c1)OCO2	0	0	0	0	0	0	-	-
Cc1cc(C)c[n+](-c2nc3ccccc3nc2C(=C=[N-])C#N)c1	0	0	84!	0	0	0	0	33
O=C(CN1C(=O)S/C(=C/c2cccnc2)C1=O)N1CCOCC1	0	0	112	0	0	0	0	72
CCC(=O)N1CCc2cc(-c3csc(NC(=O)c4ccco4)n3)ccc21	0	0	93.7	0	0	0	65.6	0
CCOC(=O)c1c(NC(=O)C2C3CCC(O3)C2C(=O)O)sc2c1CCCC2 (configuration not stated)	0	0	0	0	0	0	-	-
CCN(CC)c1ccc(/C=N/NC(=O)c2ccoc2C)c(O)c1	0	0	85	0	0	0	91	0
Cc1ccccc1S(=O)(=O)Cc1ccc(C(=O)N2CCN(c3ncccn3)CC2)o1	0	0	0	0	0	0	-	-
CCN(CC)C(=O)CN(C)S(=O)(=O)c1cccc2nsnc12	0	0	113.9	0	0	0	0	38.3
C[C@H]1CCCCO[C@@H](CN(C)CC2CC2)[C@@H](C)CN([C@@H](C)CO)C(=O)c2cc(NS(=O)(=O)c3ccccc3)ccc2O1	-	-	-	0	-	0	-	-
O=C(N/N=C/c1cccnc1)c1ccc([N+](=O)[O-])cc1	0	0	106.5	0	0	0	0	81.8
CC(NC(=O)CN1C(=O)NC2(CCCCCC2)C1=O)c1ccccc1 (configuration not stated)	0	-	0	0	0	0	-	-
CN(C)/C=C1/Oc2c(ccc3ccccc23)C1=O	0	0	88	0	0	0	85	0
CCCCNC(=O)C1c2ccccc2OCC(=O)N1CCc1c[nH]c2ccccc12 (configuration not stated)	-	-	-	0	-	0	-	-
CN(C)c1ccc(N=Nc2nc3ccccc3n2C)cc1	0	0	105.9	0	0	0	107.0	29.1
Cc1cc2c(c(=O)o1)[C@@]1(C(=O)N(c3ccccc3)c3ccccc31)C1=C(CCCC1=O)O2	-	-	-	0	-	0	-	-
O=C(CN1CCN(c2cccc(Cl)c2)CC1)c1ccc(O)cc1O	0	0	0	0	0	0	-	-
CCCn1c(SCC(=O)Nc2nnc(-c3ccccc3)s2)nnc1-c1ccccn1	0	0	78.2	0	0	0	65.3	0
O=C(Nc1ccccc1)[C@@H]1CC=C[C@@H]2CCN(Cc3ccccc3)C(=O)[C@@H]21	0	-	82.8	0	0	0	86.3	0
CC(C)(CO)Nc1ccc([N+](=O)[O-])cc1[N+](=O)[O-]	0	0	93.6	0	0	0	0	37.5
O=C(O)CN1C(=O)/C(=C\c2cn(CC(=O)N3CCOCC3)c3ccccc23)SC1=S	0	0	100	0	0	0	0	49
CN(C)c1ccc(C(C(=O)NCC2CCCO2)N(C(=O)c2snc(C(N)=O)c2N)c2ccc3c(c2)OCO3)cc1 (configuration not stated)	0	0	0	0	0	0	-	-
O=C(NCCCN1CCOCC1)c1ccc(Cl)cc1[N+](=O)[O-]	0	0	105.5	0	0	0	0	0

From PubChem
